According to ChEMBL document CHEMBL2034938, “Convenient synthesis of novel geiparvarin analogs with potential anti-cancer activity via click chemistry” (Eur J Med Chem, 2012):

What was measured:
SW480 = assay: Cytotoxicity against human SW480 cells by after 48 hrs by MTT assay; format: functional, cell-based; conditions: SW480, 48 h
Method in brief: (§1)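 MTT assay; cell lines obtained from Shanghai Institute of Biological Sciences, CAS. Compounds in DMSO stock (10 g/L), diluted in medium just before use. Cells seeded at 8000/well; compound added 24 h later, in duplicate. After 48 h at 37 °C, 5% CO₂, MTT (5 mg/mL in PBS) added for 4 h. Formazan dissolved in DMSO; absorbance read at 570 nm. IC50 taken as the concentration giving 50% growth inhibition.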

A549 [1] = assay: Cytotoxicity against human A549 cells by after 48 hrs by MTT assay; format: functional, cell-based; conditions: A549, 48 h; method in brief: as §1
SGC-7901 = assay: Cytotoxicity against human SGC7901 cells by after 48 hrs by MTT assay; format: functional, cell-based; conditions: SGC-7901, 48 h; method in brief: as §1
MDA-MB-231 = assay: Cytotoxicity against human MDA-MB-231 cells by after 48 hrs by MTT assay; format: functional, cell-based; conditions: MDA-MB-231, 48 h; method in brief: as §1
HeLa = assay: Cytotoxicity against human HeLa cells by after 48 hrs by MTT assay; format: functional, cell-based; method in brief: as §1
[2] = Cytotoxicity against human QGY7701 cells by after 48 hrs by MTT assay; format: functional, cell-based; conditions: QGY7701, 48 h; method in brief: as §1
[3] = Cytotoxicity against human L02 cells by after 48 hrs by MTT assay; format: cell-based; conditions: L02, 48 h; method in brief: as §1
A549 [4] = assay: Induction of apoptosis in human A549 cells assessed as viable cells at 1 uM after 48 hrs by annexinV/propidium iodide staining-based flow cytometric analysis ( Rvb = 95.96%); format: functional; conditions: A549, 48 h, read-out: Activity
A549 [5] = assay: Induction of apoptosis in human A549 cells assessed as viable cells at 4 uM after 48 hrs by annexinV/propidium iodide staining-based flow cytometric analysis ( Rvb = 95.96%); format: functional; conditions: A549, 48 h, read-out: Activity
A549 [6] = assay: Induction of apoptosis in human A549 cells assessed as late apoptotic cells at 2 uM after 48 hrs by annexinV/propidium iodide staining-based flow cytometric analysis (reference value: 0.16%); format: functional
A549 [7] = assay: Induction of apoptosis in human A549 cells assessed as early apoptotic cells at 8 uM after 48 hrs by annexinV/propidium iodide staining-based flow cytometric analysis ( Rvb = 0.15%); format: functional
A549 [8] = assay: Induction of apoptosis in human A549 cells assessed as viable cells at 2 uM after 48 hrs by annexinV/propidium iodide staining-based flow cytometric analysis ( Rvb = 95.96%); format: functional; conditions: A549, 48 h, read-out: Activity
A549 [9] = assay: Induction of apoptosis in human A549 cells assessed as late apoptotic cells at 4 uM after 48 hrs by annexinV/propidium iodide staining-based flow cytometric analysis (reference value: 0.16%); format: functional
A549 [10] = assay: Induction of apoptosis in human A549 cells assessed as necrotic cells at 2 uM after 48 hrs by annexinV/propidium iodide staining-based flow cytometric analysis (reference value: 3.72%); conditions: A549, 48 h
A549 [11] = assay: Induction of apoptosis in human A549 cells assessed as early apoptotic cells at 1 uM after 48 hrs by annexinV/propidium iodide staining-based flow cytometric analysis ( Rvb = 0.15%); format: functional
A549 [12] = assay: Induction of apoptosis in human A549 cells after 48 hrs by annexinV/propidium iodide staining-based flow cytometric analysis; format: functional, cell-based
A549 [13] = assay: Induction of apoptosis in human A549 cells assessed as early apoptotic cells at 4 uM after 48 hrs by annexinV/propidium iodide staining-based flow cytometric analysis ( Rvb = 0.15%); format: functional
A549 [14] = assay: Induction of apoptosis in human A549 cells assessed as necrotic cells at 8 uM after 48 hrs by annexinV/propidium iodide staining-based flow cytometric analysis (reference value: 3.72%); conditions: A549, 48 h
A549 [15] = assay: Induction of apoptosis in human A549 cells assessed as late apoptotic cells at 8 uM after 48 hrs by annexinV/propidium iodide staining-based flow cytometric analysis (reference value: 0.16%); format: functional
A549 [16] = assay: Induction of apoptosis in human A549 cells assessed as late apoptotic cells at 1 uM after 48 hrs by annexinV/propidium iodide staining-based flow cytometric analysis (reference value: 0.16%); format: functional
A549 [17] = assay: Induction of apoptosis in human A549 cells assessed as necrotic cells at 4 uM after 48 hrs by annexinV/propidium iodide staining-based flow cytometric analysis (reference value: 3.72%); conditions: A549, 48 h
A549 [18] = assay: Induction of apoptosis in human A549 cells assessed as viable cells at 8 uM after 48 hrs by annexinV/propidium iodide staining-based flow cytometric analysis ( Rvb = 95.96%); format: functional; conditions: A549, 48 h, read-out: Activity
A549 [19] = assay: Induction of apoptosis in human A549 cells assessed as early apoptotic cells at 2 uM after 48 hrs by annexinV/propidium iodide staining-based flow cytometric analysis ( Rvb = 0.15%); format: functional

Compound	IC50 (SW480) [µM]	IC50 (A549 [1]) [µM]	IC50 (SGC-7901) [µM]	IC50 (MDA-MB-231) [µM]	IC50 (HeLa) [µM]	IC50 [2] [µM]	IC50 [3] [µM]	further results
O=c1ccoc2cc(OCc3cn(Cc4cccc(Br)c4)nn3)ccc12	> 100	> 100	> 100	> 100	> 100	17.6	> 300	–
O=c1ccoc2cc(OCc3cn(Cc4ccc(F)cc4)nn3)ccc12	11.2	> 100	> 100	> 100	12	14.4	> 300	–
O=c1ccoc2cc(OCc3cn(Cc4ccccc4)nn3)ccc12	42.9	> 100	> 100	> 100	> 100	> 100	> 300	–
N#Cc1ccc(Cn2cc(COc3ccc4c(=O)ccoc4c3)nn2)cc1	> 100	> 100	> 100	> 100	> 100	> 100	> 300	–
O=c1ccoc2cc(OCc3cn(Cc4ccccc4Br)nn3)ccc12	> 100	> 100	> 100	> 100	14.5	> 100	> 300	–
N#Cc1cccc(Cn2cc(COc3ccc4c(=O)ccoc4c3)nn2)c1	> 100	14.3	> 100	> 100	> 100	24.4	> 300	–
Cc1ccccc1Cn1cc(COc2ccc3c(=O)ccoc3c2)nn1	> 100	> 100	> 100	> 100	15.3	> 100	> 300	–
Cc1ccc(Cn2cc(COc3ccc4c(=O)ccoc4c3)nn2)cc1	10.4	50.7	> 100	> 100	> 100	68.5	> 300	–
Cc1cccc(Cn2cc(COc3ccc4c(=O)ccoc4c3)nn2)c1	11.7	20.3	> 100	16	> 100	22.4	> 300	–
COc1ccc(Cn2cc(COc3ccc4c(=O)ccoc4c3)nn2)cc1	20.4	16.5	> 100	> 100	14.4	56.6	> 300	–
O=c1ccoc2cc(OCc3cn(Cc4ccc(Cl)cc4Cl)nn3)ccc12	> 100	5.26	> 100	> 100	80.6	13.3	> 300	viability at 1 µM (A549 [4]): 88.4%; viability at 4 µM (A549 [5]): 65.8%; Activity (A549 [6]): 3.56%; Activity (A549 [7]): 29.73%; viability at 2 µM (A549 [8]): 76.4%; Activity (A549 [9]): 3.55%; necrotic cells at 2 µM (A549 [10]): 2.42%; Activity (A549 [11]): 7.13%; Activity (A549 [12]): Dose-dependent effect; Activity (A549 [13]): 28.45%; necrotic cells at 8 µM (A549 [14]): 1.64%; Activity (A549 [15]): 3.33%; Activity (A549 [16]): 2.31%; necrotic cells at 4 µM (A549 [17]): 2.19%; viability at 8 µM (A549 [18]): 65.3%; Activity (A549 [19]): 17.62%
O=c1ccoc2cc(OCc3cn(Cc4ccccc4F)nn3)ccc12	11.4	10.8	> 100	–	> 100	36.9	> 300	–
C/C(=C\COc1ccc2ccc(=O)oc2c1)C1=CC(=O)C(C)(C)O1 [GEIPARVARIN]	20.3	18	7.59	9.88	9.09	17.7	> 300	viability at 1 µM (A549 [4]): 90.7%; viability at 4 µM (A549 [5]): 71.7%; Activity (A549 [6]): 5.25%; Activity (A549 [7]): 25.25%; viability at 2 µM (A549 [8]): 77%; Activity (A549 [9]): 4.27%; necrotic cells at 2 µM (A549 [10]): 4.26%; Activity (A549 [11]): 6.19%; Activity (A549 [13]): 18.87%; necrotic cells at 8 µM (A549 [14]): 5.87%; Activity (A549 [15]): 3.56%; Activity (A549 [16]): 1.32%; necrotic cells at 4 µM (A549 [17]): 5.13%; viability at 8 µM (A549 [18]): 65.3%; Activity (A549 [19]): 11.51%
O=c1[nH]cc(F)c(=O)[nH]1 [FLUOROURACIL]	–	–	6.04	–	–	–	46.6	–
O=c1ccoc2cc(OCc3cn(Cc4ccc(Cl)cc4)nn3)ccc12	> 100	> 100	> 100	> 100	37.6	41.7	> 300	–
CC(C)(C)c1ccc(Cn2cc(COc3ccc4c(=O)ccoc4c3)nn2)cc1	28.8	> 100	> 100	> 100	17.6	> 100	> 300	–
O=c1ccoc2cc(OCc3cn(Cc4cccc(F)c4)nn3)ccc12	> 100	> 100	> 100	> 100	7.55	> 100	> 300	–
O=c1ccoc2cc(OCc3cn(Cc4ccc(Br)cc4)nn3)ccc12	37.5	> 100	> 100	> 100	> 100	96.4	> 300	–
O=c1ccoc2cc(OCc3cn(Cc4cccc([N+](=O)[O-])c4)nn3)ccc12	> 100	9.45	> 100	> 100	17.3	14.1	> 300	viability at 1 µM (A549 [4]): 86.7%; viability at 4 µM (A549 [5]): 74.7%; Activity (A549 [6]): 3.39%; Activity (A549 [7]): 21.54%; viability at 2 µM (A549 [8]): 80.1%; Activity (A549 [9]): 6.36%; necrotic cells at 2 µM (A549 [10]): 5.68%; Activity (A549 [11]): 8.07%; Activity (A549 [13]): 13.55%; necrotic cells at 8 µM (A549 [14]): 4.16%; Activity (A549 [15]): 5.68%; Activity (A549 [16]): 3%; necrotic cells at 4 µM (A549 [17]): 5.44%; viability at 8 µM (A549 [18]): 70.6%; Activity (A549 [19]): 10.87%
O=c1ccoc2cc(OCc3cn(Cc4ccc([N+](=O)[O-])cc4)nn3)ccc12	19.3	> 100	> 100	–	25.7	> 100	> 300	–
C#CCOc1ccc2c(=O)ccoc2c1	> 100	> 100	> 100	> 100	64.7	58.5	> 300	–
O=c1ccoc2cc(OCc3cn(Cc4ccccc4Cl)nn3)ccc12	23.5	> 100	> 100	–	> 100	19.7	> 300	–
O=c1ccoc2cc(OCc3cn(Cc4cccc(Cl)c4)nn3)ccc12	12.9	13.7	> 100	> 100	> 100	28.4	> 300	–
